Data on 77 molecules can be found in PubChem BioAssay AID1515 (The Scripps Research Institute Molecular Screening Center, 2009).

What is called inhibition is the drop in the measured response relative to a control, in per cent.

The whole screen tested about 220,000 compounds, of which about 440 (0.2%) were called active. Many of the other results were omitted from the sample, so actives are more common in it than they were. A number with no mark means an inactive call.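 The calls were made as follows: active = inhibition above the campaign mean of all tested compounds plus 3 SD (cut at about 14% in these data); inactive = the rest.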

Chain of Serine hydrolase RBBP9 (Homo sapiens) (O75884 whole entry, looked up): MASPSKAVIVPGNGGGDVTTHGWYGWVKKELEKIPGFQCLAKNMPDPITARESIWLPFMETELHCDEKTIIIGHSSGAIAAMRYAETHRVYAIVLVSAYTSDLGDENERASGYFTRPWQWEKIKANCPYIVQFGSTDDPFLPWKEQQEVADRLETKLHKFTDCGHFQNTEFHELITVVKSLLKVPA

The assay concerns the target Serine hydrolase RBBP9 (Homo sapiens) (UniProt O75884). Nature of the assay: blockers of RBBP9 serine hydrolase labeling – biochemical, fluorescence polarization, FP-Rh probe, HTS, primary screen (AID 1515). The conditions noted are these: recombinant RBBP9, FP-Rh probe fluorescence polarization; at 7.94 µM; stronger effect = higher value. The method in brief: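 System: RBBP9 protein / Quantity: 2.5 µM RBBP9 dispensing solution, before mixing / Also added: Serine-hydrolase probe FP-Rh, 375 nM pre-mixing / Dosing: 7.94 µM single dose, 0.794% DMSO / Timing: enzyme-compound preincubation 30 min, then probe labeling 45 min, 25 °C / Signal: FP readout at 525/598 nm / Controls: DMSO-treated enzyme wells and wells lacking RBBP9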
(In general: Fluorescence polarisation rises when a labelled molecule tumbles more slowly, as on binding a larger partner.)
For the molecule `COc1ccc(NC(C)=O)cc1NC(=O)CN1CCN(C2c3ccccc3-c3ccccc32)CC1`, the inhibition is -0.61%.

Turning to `Cc1ccc(C(C(=O)NC2CCCC2)N(Cc2ccco2)C(=O)CCC(=O)Nc2ccccn2)cc1` (configuration not stated), the inhibition was -4.24%.

Regarding `CS(=O)(=O)c1ccc(Cl)c(NC(=O)Nc2ccccc2)c1`, the inhibition was -8.09%.

`CN(C)c1ccc(C=NCCc2ccc(S(N)(=O)=O)cc2)cc1`: the inhibition was -3.47%.

In the case of `O=C(NNC1CC(=O)N(c2cccc(Cl)c2)C1=O)c1cccnc1` (configuration not stated), the inhibition is -9.81%.

Regarding `COC(=O)c1cc(NC2c3ccccc3C(=O)N2c2ccc(Cl)cn2)cc(C(=O)OC)c1` (configuration not stated), the inhibition was 2.1%.

For the molecule `COc1cc(C2C(C(=O)OCCC#N)=C(C)NC3=C2S(=O)(=O)c2ccccc23)cc(OC)c1OC` (configuration not stated), the inhibition was 21.6% (active).

Consider `Cc1ccc(NC(=O)CN2CCC(C(N)=O)CC2)cc1[N+](=O)[O-]`, for which the inhibition was 28.6% (active).

As for `Cc1cc(/C=C(/C#N)C(=O)Nc2ccc(Cl)cc2)c(C)n1-c1cccnc1`, the inhibition is -4.94%.

For `CCC(=O)c1ccc(OCC(O)CN2CC(C)OC(C)C2)cc1` (configuration not stated), the inhibition was -8.04%.

As for `Cc1cc(C(=O)OCC(=O)Nc2nnc(C(C)C)s2)c2ccccc2n1`, the inhibition is -5.01%.

Consider `O=C(N/N=C/c1c(Cl)[nH]c2ccccc12)c1sc2ccccc2c1Cl`, for which the inhibition was -18.2%.

Regarding `CCCCCc1nnc(NC(=O)c2ccc(=O)n(C)n2)s1`, the inhibition is -7.4%.

Turning to `CC1(C)CC(=O)C2=C(C1)N=C1SCCC(=O)N1C2c1ccc(C(F)(F)F)cc1` (configuration not stated), the inhibition was -1.93%.

On to `Cc1cc(C#N)c(SCC(N)=O)nc1-c1ccc(F)cc1`, for which the inhibition was -8.75%.

Regarding `COc1cccc(NC(=O)c2ccc3c(SCC(=O)O)c4c(nc3c2)CCCC4)c1`, the inhibition is 14.3% (active).

For the molecule `C[N+](C)(C)CCOP(=O)([O-])OC[C@H](O)CO`, the inhibition was 0.46%.

As to `Cc1ccc(C(O)P(=O)(OC(C)C)c2ccc(N(C)C)cc2)cc1` (configuration not stated), the inhibition is -1.11%.

For the molecule `CC(NCc1nc2ccccc2n1C)C12CC3CC(CC(C3)C1)C2` (configuration not stated), the inhibition was 1.94%.

Turning to `Cc1cc(F)ccc1S(=O)(=O)N1CCCOC1CNC(=O)C(=O)NCCC1=CCCCC1` (configuration not stated), the inhibition was 44.9% (active).

For `COc1cc(/C=C2/C(=O)ON=C2C)ccc1OCc1ccccc1F`, the inhibition was -7%.

For `COCCNC(=O)Nc1ccc2nc(-c3ccco3)c(-c3ccco3)nc2c1`, the inhibition was 17.9% (active).

In the case of `COc1ccc(N2C(=O)C3CCCN3C2c2cc(OC)c(OC)cc2OC)cc1` (configuration not stated), the inhibition is 14.8% (active).

With `O=C(c1ccc(F)cc1)N1CCC(n2nnc3ccccc32)CC1`, the inhibition is 1.82%.

With `O=C1CN(C(=O)CN2C(=O)NC3(CCCCC3)C2=O)c2ccccc2N1`, the inhibition is -4.87%.

In the case of `Cn1c(CSCC(=O)Nc2ccccc2)nnc1SCc1ccccc1`, the inhibition was 1.33%.

As for `COc1cccc(-c2nn(-c3ccccc3)cc2/C=C(\C#N)C(=O)NCCCn2ccnc2)c1`, the inhibition was -15%.

On to `CN(/C(=N/S(=O)(=O)c1cccs1)c1ccccc1)c1ccc(O)cc1`, for which the inhibition is -5.39%.

As to `Cc1onc(-c2ccccc2Cl)c1C(=O)OCC(=O)c1ccccc1`, the inhibition is -7.59%.

In the case of `CCc1ccccc1NC1c2ccccc2C(=O)N1c1cccnc1` (configuration not stated), the inhibition was 19.1% (active).

For `COc1ccccc1N1CCN(CC(=O)NCCc2ccc(S(N)(=O)=O)cc2)CC1`, the inhibition was 0.48%.

Turning to `Cc1nnc(SC(C(=O)Nc2cc(Cl)cc(Cl)c2)c2ccccc2)[nH]c1=O` (configuration not stated), the inhibition was -10.7%.

For the molecule `O=C(CSc1nnc(SCc2ccc(Cl)cc2)s1)N/N=C/c1ccccc1Cl`, the inhibition was -7.13%.

For `COc1cccc(NCCC(=O)c2cccc([N+](=O)[O-])c2)c1`, the inhibition was -8.98%.

With `Cc1cc(C)c[n+](-c2nc3ccccc3nc2[N-]S(=O)(=O)c2cccs2)c1`, the inhibition was -7.26%.

As to `O=c1[nH]c2cccnc2n1-c1ccc([N+](=O)[O-])cc1`, the inhibition was 4.37%.

For `Brc1ccc(-c2n(-c3ccccn3)c3ccccc3[n+]2-c2ccccn2)cc1`, the inhibition was 0.06%.

Consider `CCCc1nc(SCC(=O)Nc2ccc(S(=O)(=O)N(C)C)cc2)c2ccccc2n1`, for which the inhibition was -8.27%.

`O=C(CN1CCN(c2ccc(Cl)cc2)CC1)NCc1cccs1`: the inhibition was -5.55%.

`CC(C)(C)C(=O)NC(NC(=S)Nc1ccc(S(N)(=O)=O)cc1)C(Cl)(Cl)Cl` (configuration not stated): the inhibition was -7.24%.

Take `N#Cc1cc([N+](=O)[O-])ccc1Oc1cccc(/C=N/NC(=O)c2ccc(Cl)cc2)c1`: the inhibition is 1.74%.

As to `COc1ccc(C2CC(c3ccccc3)=NN2C(=O)CSc2nccc(=O)[nH]2)cc1` (configuration not stated), the inhibition is -13.6%.

For the molecule `CCC(=O)c1ccc(OCC(O)CN2CCN(c3cccc(C(F)(F)F)c3)CC2)cc1` (configuration not stated), the inhibition was 17.3% (active).

For `CC(C)Oc1ccc(CCC(=O)NNC(=S)NCc2ccccc2)cc1`, the inhibition was -2.85%.

As to `COCCN(Cc1nc(-c2ccc(C(F)(F)F)cc2)no1)C(C)C`, the inhibition is 15% (active).

As for `COc1ccc(NC(=O)Nc2ccc3nsnc3c2)cc1`, the inhibition is -1.59%.

For `CCN(CC)C(=O)Oc1ccc(OC(=O)N(CC)CC)cc1`, the inhibition is 3.51%.

For the molecule `CCN1CCc2nc(NC(=O)c3cc(F)c(F)cc3Cl)sc2C1`, the inhibition is -0.19%.

With `Oc1cccc2ccc(/C=C/c3ccc(Br)s3)nc12`, the inhibition was -6.67%.

Turning to `COc1ccc(N2C(=O)C3CCCN3C2c2cccc(OC)c2)cc1` (configuration not stated), the inhibition is -6.79%.

As for `COc1ccc(-c2nnn(Cc3nc(N)nc(N4CCCCC4)n3)n2)cc1`, the inhibition is -9.6%.

As to `Cc1c(NC(=O)CN2C(=O)C(=O)N(Cc3ccccc3)C2=O)c(=O)n(-c2ccccc2)n1C`, the inhibition is -6.97%.

As to `COc1ccc2c(c1)C(C)=CC(C)(C)N2C(=O)Nc1ccccc1`, the inhibition was 14.3% (active).

Take `Oc1c(C(c2cccs2)N2CCN(c3ccc(F)cc3)CC2)sc2ncnn12` (configuration not stated): the inhibition is -6.82%.

As to `Cc1cc(CO)nn1-c1ccc([N+](=O)[O-])cc1`, the inhibition was -1.67%.

As for `COc1ccccc1P(=O)(c1ccccc1)c1ccccc1NC(C)=O` (configuration not stated), the inhibition is 4.53%.

As for `Cc1c(NC(=O)CCC2CCCCC2)cc(C(=O)N2CCOCC2)cc1[N+](=O)[O-]`, the inhibition was 7.08%.

`COC(=O)c1ccc(C2C3=C(Nc4nnnn42)c2ccccc2OC3)cc1` (configuration not stated): the inhibition was -9.06%.

In the case of `CN(C)c1nnnn1-c1ccc(Cl)cc1`, the inhibition was 3.3%.

For `Cc1ccc(C)c(S(=O)(=O)N2CCN(CC(=O)Nc3ccc([N+](=O)[O-])cc3)CC2)c1`, the inhibition is -5.91%.

Take `Cc1ccc(CN2CCN(Cc3ccccc3-c3ccco3)CC2CCO)o1` (configuration not stated): the inhibition is -3.63%.

For the molecule `COc1ccc([C@H]2[C@H](C(C)=O)N3N=Cc4ccccc4C3C23C(=O)OC(C)(C)OC3=O)cc1` (some centres not stated), the inhibition is 0.49%.

In the case of `CC(=O)Nc1nc(C)c(-c2csc(Nc3ccc(S(N)(=O)=O)cc3)n2)s1`, the inhibition was -4.68%.

`O=C(Nc1nc(-c2cccnc2)cs1)c1ccccc1F`: the inhibition was -5.59%.

Consider `Cc1ccc(-c2nc(C#N)c(NCCCn3ccnc3)o2)cc1`, for which the inhibition was -5.98%.

`COc1cc(NC(=S)NCc2ccc(S(N)(=O)=O)cc2)cc(OC)c1`: the inhibition was 1.34%.

Take `CC(=O)Nc1ccc(NC(=S)NC(=O)c2ccc([N+](=O)[O-])c(C)c2)cc1`: the inhibition is 6.76%.

For `CCCC(=O)Nc1ccc2c(c1)nc(CCNC(=O)c1ccco1)n2C`, the inhibition is -8.19%.

In the case of `Nc1nnc(SCC(=O)OCc2ccc(Cl)c(Cl)c2)s1`, the inhibition was -1.35%.

With `COC(=O)COc1ccc(C2NC(=O)NC(C)=C2C(=O)NCc2ccccc2)cc1OC` (configuration not stated), the inhibition is -2.89%.

As for `COc1ccc(C(=O)CSc2nnc(-c3ccco3)o2)cc1`, the inhibition was -6.2%.

With `CC(=O)c1ccc(NC(=O)c2ccc3c(Cl)c4c(nc3c2)CCCC4)cc1`, the inhibition was -3.32%.

Turning to `CCOC(=O)C1=C(CC)OC(N)=C(C#N)C1c1ccc(F)cc1F` (configuration not stated), the inhibition is -1.24%.

`CC(C)(C)Nc1c(N)c(=O)oc2ccccc12`: the inhibition was -7.21%.

Take `CCOc1ccc2nc(NCCNC(=O)C(C)(C)C)c(C)cc2c1`: the inhibition is -3.3%.

For the molecule `CC(C)N(Cc1nc(-c2ccc3c(c2)OCO3)no1)CC1CCC(=O)N1` (configuration not stated), the inhibition was -10.1%.

For `CC(C)OCCCNC(=O)CNC(=O)c1cccs1`, the inhibition was 14.6% (active).
